ChEMBL document CHEMBL1123811, “gem-Diphosphonate and gem-phosphonate-phosphate compounds with specific high density lipoprotein inducing activity” (1987)

Columns and labels:
Format in all cases: functional
Rattus norvegicus [1] = species on record: Rattus norvegicus; assay: Activity to induce the elevation of HDL(High Density Lipoproteins)-Cholesterol in plasma lipids of male Wistar rats; parameters: concentration or dose not given beside the values
Outline: (§1)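 Wistar rats on normal diet; groups were vehicle control, an internal-standard diphosphonate, and test compounds. Dosed daily for 4 days; diphosphonates were dissolved in water or suspended in 1% (carboxymethyl)cellulose, 4 mL/kg. On day 5, after overnight fast, rats were killed under ether. EDTA plasma was assayed enzymatically for HDL-C after heparin-CaCl2 precipitation of VLDL/LDL, phospholipids, triglycerides and α/β-cholesterol ratio. Results are given as % of control.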

Rattus norvegicus [2] = species on record: Rattus norvegicus; assay: Activity to induce the elevation of phospholipids in plasma lipids of male Wistar rats; parameters: concentration or dose not given beside the values; outline: as §1
Rattus norvegicus [3] = species on record: Rattus norvegicus; assay: Activity to induce the elevation of triglycerides in plasma lipids of male Wistar rats; parameters: concentration or dose not given beside the values; outline: as §1
Rattus norvegicus [4] = species on record: Rattus norvegicus; assay: Activity to induce the elevation of alpha/beta cholesterol ratio in plasma lipids of male Wistar rats; parameters: concentration or dose not given beside the values; outline: as §1
Rattus norvegicus [5] = assay: Activity to induce the elevation of HDL(High Density Lipoproteins)-Cholesterol in plasma lipids of male Wistar rats after po administration of 100 mg/kg/day
Outline: (§2)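 Wistar rats on a normal diet were dosed daily for 4 days at the dose and route given. On day 5, after an overnight fast, they were killed under ether and blood was taken by decapitation into EDTA. Plasma HDL cholesterol was measured after heparin-CaCl2 precipitation of VLDL/LDL and is expressed as % change versus a vehicle control group.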

Rattus norvegicus [6] = assay: Activity to induce the elevation of phospholipids in plasma lipids of male Wistar rats after po administration of 100 mg/kg/day
Outline: (§3)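 Normal-diet Wistar rats were given the test agent once daily for 4 days and killed on day 5 after an overnight fast. Total plasma phospholipids (EDTA plasma) were measured chemically by the molybdate/vanadate reaction or enzymatically (phospholipid B test). Values are % of vehicle controls.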

Rattus norvegicus [7] = assay: Activity to induce the elevation of triglycerides in plasma lipids of male Wistar rats after po administration of 100 mg/kg/day
Outline: (§4)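 Daily dosing of normal-diet Wistar rats ran for 4 days, with sacrifice on day 5 after an overnight fast. Plasma was collected by decapitation into EDTA. Total triglycerides were measured enzymatically and expressed as % change relative to the vehicle control group.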

Rattus norvegicus [8] = assay: Activity to induce the elevation of alpha/beta cholesterol ratio in plasma lipids of male Wistar rats after po administration of 100 mg/kg/day
Outline: (§5)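 Rats (Wistar, normal diet) were treated daily for 4 days and fasted overnight, and EDTA plasma was taken on day 5. Total cholesterol was measured enzymatically, and β-lipoprotein cholesterol after heparin-CaCl2 precipitation. The α/β-cholesterol ratio is reported as % change from vehicle-treated controls.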

Rattus norvegicus [9] = assay: Activity to induce the elevation of phospholipids in plasma lipids of male Wistar rats after the sc administration of 5 mg/kg/day; conditions: route subcutaneous; outline: as §3
Rattus norvegicus [10] = assay: Activity to induce the elevation of triglycerides in plasma lipids of male Wistar rats after the sc administration of 5 mg/kg/day; conditions: route subcutaneous; outline: as §4
Rattus norvegicus [11] = assay: Activity to induce the elevation of alpha/beta cholesterol ratio in plasma lipids of male Wistar rats after the sc administration of 5 mg/kg/day; conditions: route subcutaneous; outline: as §5
Rattus norvegicus [12] = assay: Activity to induce the elevation of HDL(High Density Lipoproteins)-Cholesterol in plasma lipids of male Wistar rats after the sc administration of 5 mg/kg/day; conditions: route subcutaneous; outline: as §2
Rattus norvegicus [13] = species on record: Rattus norvegicus; assay: Activity to induce the elevation of alpha/beta cholesterol ratio of male Wistar rats; parameters: concentration or dose not given beside the values; outline: as §1
Rattus norvegicus [14] = species on record: Rattus norvegicus; assay: Activity to induce the elevation of phospholipids of male Wistar rats; parameters: concentration or dose not given beside the values; outline: as §1
Rattus norvegicus [15] = species on record: Rattus norvegicus; assay: Activity to induce the elevation of triglycerides of male Wistar rats; parameters: concentration or dose not given beside the values; outline: as §1
Rattus norvegicus [16] = species on record: Rattus norvegicus; assay: Activity to induce the elevation of HDL(High Density Lipoproteins)-Cholesterol of male Wistar rats; parameters: concentration or dose not given beside the values; outline: as §1
Rattus norvegicus [17] = assay: Activity to induce the elevation of triglycerides of male Wistar rats after po administration of 100 mg/kg/day; outline: as §4
Rattus norvegicus [18] = assay: Activity to induce the elevation of alpha/beta cholesterol ratio of male Wistar rats after po administration of 100 mg/kg/day; outline: as §5
Rattus norvegicus [19] = assay: Activity to induce the elevation of phospholipids of male Wistar rats after po administration of 100 mg/kg/day; outline: as §3
Rattus norvegicus [20] = assay: Activity to induce the elevation of HDL(High Density Lipoproteins)-Cholesterol of male Wistar rats after po administration of 100 mg/kg/day; outline: as §2

## CCCCCCCCCCCCCCOc1ccc(CC(P(=O)(OCC)OCC)P(=O)(OCC)OCC)cc1
Rattus norvegicus [1]
  Control: 27%
Rattus norvegicus [2]
  Control: -4%
Rattus norvegicus [3]
  Control: -27%
Rattus norvegicus [4]
  Control: -28%

## COP(=O)(OC)C(Cl)(CCCOc1ccccc1)P(=O)(OC)OC
Rattus norvegicus [1]
  Control: 57%
Rattus norvegicus [2]
  Control: 15%
Rattus norvegicus [3]
  Control: -3%
Rattus norvegicus [4]
  Control: -42%

## COP(=O)(OC)C(Cl)(CCCc1ccccc1)P(=O)(OC)OC
Rattus norvegicus [1]
  Control: 26%
Rattus norvegicus [2]
  Control: 24%
Rattus norvegicus [3]
  Control: -36%
Rattus norvegicus [4]
  Control: -9%

## CC(C)OC(=O)C(C)(C)Oc1ccc(C(=O)c2ccc(Cl)cc2)cc1 [FENOFIBRATE]
Rattus norvegicus [5]
  Control: -45%
Rattus norvegicus [6]
  Control: -19%
Rattus norvegicus [7]
  Control: 12%
Rattus norvegicus [8]
  Control: -80%

## COP(=O)(OC)C(Cl)(Cc1ccc(Cl)cc1)P(=O)(OC)OC
Rattus norvegicus [1]
  Control: 10%
Rattus norvegicus [2]
  Control: 7%
Rattus norvegicus [3]
  Control: 11%
Rattus norvegicus [4]
  Control: 81%

## C[C@]12CC[C@@H]3c4ccc(O)cc4CC[C@H]3[C@@H]1CC[C@@H]2O [ESTRADIOL]
Rattus norvegicus [9]
  Control: -77%
Rattus norvegicus [10]
  Control: -51%
Rattus norvegicus [11]
  Control: -47%
Rattus norvegicus [12]
  Control: -83%

## CCCCCCCCCCCCCCCC(O)(P(=O)(OC)OC)P(=O)(OC)OC
Rattus norvegicus [1]
  Control: -3%
Rattus norvegicus [2]
  Control: 4%
Rattus norvegicus [3]
  Control: 14%
Rattus norvegicus [4]
  Control: -38%

## CCCCCCCCCCCCCCOc1ccc(CC(P(=O)(OC)OC)P(=O)(OC)OC)cc1
Rattus norvegicus [1]
  Control: 20%
Rattus norvegicus [2]
  Control: 10%
Rattus norvegicus [3]
  Control: 4%
Rattus norvegicus [4]
  Control: 14%

## O=P(O)(O)C(CCCc1ccccc1)P(=O)(O)O
Rattus norvegicus [13]
  Percent change in alpha/beta cholesterol ratio versus control: 14%
Rattus norvegicus [14]
  Plasma phospholipids, % change versus control: 12%
Rattus norvegicus [15]
  Percent change in plasma triglycerides versus control: 11%
Rattus norvegicus [16]
  HDL-cholesterol change relative to control (%): 3%

## CCOP(=O)(OCC)C(Cl)(CCCc1ccccc1)P(=O)(OCC)OCC
Rattus norvegicus [1]
  Control: -2%
Rattus norvegicus [2]
  Control: 27%
Rattus norvegicus [3]
  Control: -4%
Rattus norvegicus [4]
  Control: -23%

## COP(=O)(OC)OC(C(C)C)P(=O)(OC)OC (stereo not given)
Rattus norvegicus [13]
  Percent change in alpha/beta cholesterol ratio versus control: 38%
Rattus norvegicus [14]
  Plasma phospholipids, % change versus control: 7%
Rattus norvegicus [15]
  Percent change in plasma triglycerides versus control: -26%
Rattus norvegicus [16]
  HDL-cholesterol change relative to control (%): 15%

## CC(C)OP(=O)(OC(C)C)C(Cc1ccc(Cl)cc1)P(=O)(OC(C)C)OC(C)C
Rattus norvegicus [13]
  Percent change in alpha/beta cholesterol ratio versus control: -1%
Rattus norvegicus [14]
  Plasma phospholipids, % change versus control: 13%
Rattus norvegicus [15]
  Percent change in plasma triglycerides versus control: 19%
Rattus norvegicus [16]
  HDL-cholesterol change relative to control (%): 12%

## CCOC(=O)C(C)(C)Oc1ccc(Cl)cc1 [CLOFIBRATE]
Rattus norvegicus [5]
  Control: -34%
Rattus norvegicus [6]
  Control: -22%
Rattus norvegicus [7]
  Control: 28%
Rattus norvegicus [8]
  Control: -53%

## CCOP(=O)(OCC)C(CCCOc1ccccc1)P(=O)(OCC)OCC
Rattus norvegicus [13]
  Percent change in alpha/beta cholesterol ratio versus control: 37%
Rattus norvegicus [14]
  Plasma phospholipids, % change versus control: 0%
Rattus norvegicus [15]
  Percent change in plasma triglycerides versus control: 0%
Rattus norvegicus [16]
  HDL-cholesterol change relative to control (%): 16%

## COP(=O)(OC)OC(c1ccc(Cl)cc1)P(=O)(OC)OC (stereo not given) [MIFOBATE]
Rattus norvegicus [17]
  Control: 0%
Rattus norvegicus [13]
  Percent change in alpha/beta cholesterol ratio versus control: 180%
Rattus norvegicus [18]
  Control: 52%
Rattus norvegicus [14]
  Plasma phospholipids, % change versus control: 26%
Rattus norvegicus [19]
  Control: 17%
Rattus norvegicus [15]
  Percent change in plasma triglycerides versus control: 0%
Rattus norvegicus [16]
  HDL-cholesterol change relative to control (%): 157%
Rattus norvegicus [20]
  Control: 26%

## CCOP(=O)(OCC)C(CCOc1ccccc1)P(=O)(OCC)OCC
Rattus norvegicus [13]
  Percent change in alpha/beta cholesterol ratio versus control: 26%
Rattus norvegicus [14]
  Plasma phospholipids, % change versus control: 25%
Rattus norvegicus [15]
  Percent change in plasma triglycerides versus control: -38%
Rattus norvegicus [16]
  HDL-cholesterol change relative to control (%): 29%

## COP(=O)(OC)OC(c1ccc(Cl)cc1Cl)P(=O)(OC)OC (stereo not given)
Rattus norvegicus [13]
  Percent change in alpha/beta cholesterol ratio versus control: 39%
Rattus norvegicus [14]
  Plasma phospholipids, % change versus control: 28%
Rattus norvegicus [15]
  Percent change in plasma triglycerides versus control: 13%
Rattus norvegicus [16]
  HDL-cholesterol change relative to control (%): 51%

## COP(=O)(OC)OC(c1ccccc1)P(=O)(OC)OC (stereo not given)
Rattus norvegicus [13]
  Percent change in alpha/beta cholesterol ratio versus control: 76%
Rattus norvegicus [14]
  Plasma phospholipids, % change versus control: 21%
Rattus norvegicus [15]
  Percent change in plasma triglycerides versus control: 32%
Rattus norvegicus [16]
  HDL-cholesterol change relative to control (%): 4%

## COP(=O)(OC)C(O)(c1ccc(F)cc1)P(=O)(OC)OC
Rattus norvegicus [13]
  Percent change in alpha/beta cholesterol ratio versus control: 64%
Rattus norvegicus [14]
  Plasma phospholipids, % change versus control: 3%
Rattus norvegicus [15]
  Percent change in plasma triglycerides versus control: 27%
Rattus norvegicus [16]
  HDL-cholesterol change relative to control (%): 23%

## O=P(O)(O)C(CCc1ccccc1)P(=O)(O)O
Rattus norvegicus [13]
  Percent change in alpha/beta cholesterol ratio versus control: -27%
Rattus norvegicus [14]
  Plasma phospholipids, % change versus control: -16%
Rattus norvegicus [15]
  Percent change in plasma triglycerides versus control: -17%
Rattus norvegicus [16]
  HDL-cholesterol change relative to control (%): -24%

## O=P(O)(O)C(Cc1ccccc1)P(=O)(O)O
Rattus norvegicus [13]
  Percent change in alpha/beta cholesterol ratio versus control: -10%
Rattus norvegicus [14]
  Plasma phospholipids, % change versus control: 3%
Rattus norvegicus [15]
  Percent change in plasma triglycerides versus control: -11%
Rattus norvegicus [16]
  HDL-cholesterol change relative to control (%): -8%

## COP(=O)(OC)C(O)(c1ccc(Cl)cc1)P(=O)(OC)OC
Rattus norvegicus [13]
  Percent change in alpha/beta cholesterol ratio versus control: 130%
Rattus norvegicus [14]
  Plasma phospholipids, % change versus control: 19%
Rattus norvegicus [15]
  Percent change in plasma triglycerides versus control: 15%
Rattus norvegicus [16]
  HDL-cholesterol change relative to control (%): 44%

## CCCCCC(O)(P(=O)(OC)OC)P(=O)(OC)OC
Rattus norvegicus [13]
  Percent change in alpha/beta cholesterol ratio versus control: -17%
Rattus norvegicus [14]
  Plasma phospholipids, % change versus control: 10%
Rattus norvegicus [15]
  Percent change in plasma triglycerides versus control: -21%
Rattus norvegicus [16]
  HDL-cholesterol change relative to control (%): -16%

## CCOP(=O)(OCC)C(CCc1ccccc1)P(=O)(OCC)OCC
Rattus norvegicus [13]
  Percent change in alpha/beta cholesterol ratio versus control: 74%
Rattus norvegicus [14]
  Plasma phospholipids, % change versus control: 16%
Rattus norvegicus [15]
  Percent change in plasma triglycerides versus control: 11%
Rattus norvegicus [16]
  HDL-cholesterol change relative to control (%): 41%
